Source: PubChem BioAssay (Broad Institute)
Hits are enriched below; roughly 3% of the tested compounds scored in any of these assays.
Cneo AK release: Cryptococcus neoformans cell lysis inducers, primary screen, AK release luminescence, single concentration | C. neoformans lysis, adenylate kinase release luminescence, 4 h; normalised: neutral wells 0, clomiphene wells 100 | lysis activity, % at 15 µM | 360,000 compounds, 0.2% hits | AID 651654, 2012;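 active means mean lysis activity across replicates of at least 80%, whatever share of replicates individually reach that level; inactive means mean lysis activity below 80%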
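Assay system: Cryptococcus neoformans yeast cells / Dosing: single-point compound dose / Timing: 4 h at 37 °C static, read 1 h later / Measured by: luminescence of released adenylate kinase using an AK detection reagent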
PGC1a acetyl inh: inhibitors of PGC1a acetylation signal, primary screen, cell-based, U2OS, AlphaScreen, inhibitor mode | AID 651687, 2012 | 350,000 compounds, 0.17% hits | AlphaScreen anti-acetyl-lysine; with virally co-expressed GCN5 acetyltransferase | inhibition, % at 15.6 µM;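 active means every replicate shows inhibition of at least 40%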;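 further: 0% = neutral control wells and 100% = positive control wells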
S100A4 MyoIIA: inhibitors of S100A4-myosin IIA peptide binding, primary screen, biochemical, fluorescence polarization, TAMRA-MyoIIA peptide; 360,000 compounds, 0.14% hits; AID 652163, 2013; Protein S100-A4 (Homo sapiens), P26447; inhibition, % at 10.7 µM;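 active means mean inhibition of at least 70% across replicates, with every replicate also reaching that level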
Target sequence (P26447 whole entry, looked up): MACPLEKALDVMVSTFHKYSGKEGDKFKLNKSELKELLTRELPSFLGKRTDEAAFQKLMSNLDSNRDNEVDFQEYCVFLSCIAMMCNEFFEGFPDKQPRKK
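Material: S100A4 monomer protein | Medium: HEPES pH 7.2 with CaCl2, KCl, NaCl, DTT, Triton | Reagent: Labelled myosin peptide probe, 5 nM | Doses: One dose per compound | Times: 5 min incubation before reading | Benchmarks: Neutral control DMSO, positive control TFP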
SIRT5 block: SIRT5 desuccinylase inhibitors, primary screen, biochemical, fluorescence imaging, single point, set 5. AID 652115, 2013. inhibition, % at 15 µM. Purified SirT5, succinyl-peptide AMC, trypsin-coupled fluorescence. 330,000 compounds, 1.1% hits; in the data active means inhibition above about 15%
Target sequence (Q9NXA8 whole entry, looked up): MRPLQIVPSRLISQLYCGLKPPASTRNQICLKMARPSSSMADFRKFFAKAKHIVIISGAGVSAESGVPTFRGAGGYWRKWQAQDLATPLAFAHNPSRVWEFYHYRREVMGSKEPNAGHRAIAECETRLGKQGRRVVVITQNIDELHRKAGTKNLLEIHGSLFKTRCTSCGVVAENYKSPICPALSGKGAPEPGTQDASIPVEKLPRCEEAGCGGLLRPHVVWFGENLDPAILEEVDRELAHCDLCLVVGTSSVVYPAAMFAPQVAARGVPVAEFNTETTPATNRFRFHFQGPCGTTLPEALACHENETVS
rRNA inh HTS: reduced GFP signal of wild-type E. coli, primary screen, bacterial rRNA inhibitor project, GFP/RFP fluorescence, OD600, single point; E. coli WT GFP vs humanized-ribosome RFP mutants, 24 h; active compounds read low; DMSO median 0, no signal -100; GFP signal change (wild-type ribosome), % (test concentration not listed); 350,000 compounds, 1.6% hits; AID 720706, 2013;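 active means significant combined selectivity score with lowered wild-type GFP, culture density cut under 30%, mutant RFP and density less affected; inactive means any of these conditions unmet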
C2C12 statin: suppressors of statin myotoxicity in C2C12 myotubes, primary screen, cell-based, single point, plate reader; AID 602340, 2012; rescue of ATP level, % at 7.49 µM; C2C12 myotubes + simvastatin, ATP luminescence, 48 h; scaled: DMSO 0, geranylgeraniol control 100; 330,000 compounds, 0.78% hits;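 active means mean ATP rescue above about 67%, or every replicate alone reaching that limit, limit read from the data, passing the limit was not always enough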;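 further: myotubes were challenged with 10 µM simvastatin during compound exposure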
* marks the source's active call; other numbers are inactive results; x = no result shown; ! = a repeat was not active.

SMILES | Cneo AK release | PGC1a acetyl inh | S100A4 MyoIIA | SIRT5 block | rRNA inh HTS | C2C12 statin
CO[C@@H]1CC[C@@H]2CCOc3ccc(C#N)cc3C(=O)N(C)C[C@H](C)C(=O)N(C)C[C@@H]1O2 | 2 | x | 4 | -4 | 1 | 4
N#C[C@H]1[C@H](c2ccc(C#Cc3ccccc3F)cc2)[C@H](CO)N1C(=O)C1CCCC1 | x | x | -15 | x | -2 | x
O=C(CN(c1ccc(F)cc1)S(=O)(=O)c1ccccc1)NCCSC1CCCCC1 | 0 | x | -8 | 3 | -15 | -1
COc1ccc(S(=O)(=O)Nc2ccc3c(c2)C(=O)N([C@@H](C)CO)C[C@H](C)[C@H](CN(C)S(=O)(=O)c2ccccc2)OCCCC[C@H](C)O3)cc1 | x | 0 | -32 | 6 | 2 | x
COc1ccc(S(=O)(=O)Nc2ccc3c(c2)C(=O)N([C@H](C)CO)C[C@H](C)[C@@H](CN(C)C(=O)Nc2ccccc2)O3)cc1 | 0 | 10 | 3 | x | 2 | 1
C[C@@H]1CCCCO[C@@H](CN(C)C(=O)Nc2cccc3ccccc23)[C@H](C)CN([C@H](C)CO)C(=O)c2cc(NS(=O)(=O)c3cccs3)ccc2O1 | 0 | x | 5 | 1 | -3 | 108*
CCCCN(CCCC)S(=O)(=O)c1c(C)[nH]c(=O)[nH]c1=O | x | 7 | -2 | 22* | 5 | x
O=C(CCCCCN1C(=O)[C@@H]2Cc3ccccc3CN2C1=O)Nc1cccc(F)c1 | 1 | x | -4 | 0 | -35* | 17
Cc1ccc(S(=O)(=O)N(C)C[C@H]2OCCCC[C@H](C)Oc3ccc(NC(=O)C4CCCCC4)cc3C(=O)N([C@@H](C)CO)C[C@@H]2C)cc1 | 2 | x | x | x | 3 | -330
COc1ccccc1CN1C[C@H](C)[C@H](OC)CN(C)C(=O)c2ccc(NC(C)=O)cc2OC[C@H]1C | 1 | 4 | -20 | 1 | 3 | 0
COc1ccc(-[n+]2c(C)cc(/C=C3\Sc4ccccc4N3C)cc2C)cc1 | x | x | 1 | 26* | 45 | x
Cc1cc(=O)[nH]c(SCC(=O)NC2CCCCCC2)n1 | 0 | 12 | 6 | x | 6 | 72*
CCN1C(=O)[C@H]2[C@@H](c3ccc(-c4cccc(Cl)c4)cc3)N[C@@](CC(C)C)(C(=O)OC)[C@H]2C1=O | -2 | -9 | 0 | x | 8 | 9
O=[N+]([O-])c1ccc(N/N=C/c2ccccc2O)cc1 | -2 | x | 6 | -4 | -19* | 39
NNC(=O)c1c[nH]c2ccc(OCc3ccccc3)cc12 | x | 4 | -22 | -5 | -27* | x
CC(C)NC(=O)Nc1ccc2c(c1)C(=O)N([C@@H](C)CO)C[C@H](C)[C@H](CN(C)C(=O)CCC(F)(F)F)OCCCC[C@@H](C)O2 | -1 | 0 | 1 | 1 | 1 | x
CN(C)C(=O)c1cccc(-c2ccc3c(c2)[C@H]2[C@H](CCN2C(=O)C2CC2)[C@H](CO)N3)c1 | -6 | 4 | -9 | 1 | -5 | 1
O=C(O)CCC(=O)NNC(=O)CCC1CCCCC1 | x | x | 3 | -2 | 9 | x
O=C(CCN=C1NS(=O)(=O)c2ccccc21)OCC(=O)c1ccccc1Cl | x | x | -4 | 16* | -1 | x
COc1ccc(CNC(=O)c2cc(=O)c3cc(C)cc(C)c3o2)cc1 | -4 | 9 | -15 | 24* | 14 | 0
Nc1c(-c2ccccc2)c(CSc2nc3ccccc3[nH]2)nn1-c1ccc(Cl)cc1 | x | x | 1 | -3 | -19* | x
COc1ccc(N(CN2C(=O)c3ccccc3C2=O)C(=O)COc2ccc(Cl)cc2Cl)cc1 | 1 | x | 12 | -1 | 7 | 2
CC(C)CC#Cc1ccc2c(c1)O[C@@H](CN(C)C(=O)Nc1ccccc1)[C@@H](C)CN([C@H](C)CO)S2(=O)=O | -3 | -18 | 117* | 4 | 2 | 17
COc1ccc(S(N)(=O)=O)cc1C(=O)NCCCN1CCN(c2cccc(Cl)c2)CC1 | 1 | -1 | x | x | x | 2
C[C@@H]1CN([C@H](C)CO)C(=O)c2cc(NC(=O)CCC(F)(F)F)ccc2O[C@@H](C)CCCCO[C@H]1CN(C)C(=O)C1CCCCC1 | 2 | -17 | 0 | 4 | -1 | x
SMILES | Cneo AK release | PGC1a acetyl inh | S100A4 MyoIIA | SIRT5 block | rRNA inh HTS | C2C12 statin
C[C@H](CO)N1C[C@H](C)[C@@H](CN(C)Cc2ccccc2C(F)(F)F)OCc2cnnn2CCCC1=O | x | 2 | x | x | -6 | -2
CCCC#Cc1ccc2c(c1)O[C@@H](CN(C)C(=O)Nc1ccccc1F)[C@H](C)CN([C@H](C)CO)S2(=O)=O | 10 | 4 | 15 | 20* | -7 | -21
COC(=O)c1ccc(OCCOc2ccccc2)cc1 | 3 | 2 | x | x | x | -6
C[C@@H]1CN([C@@H](C)CO)C(=O)c2cc(NS(=O)(=O)c3ccc(Cl)cc3)ccc2O[C@@H](C)CCCCO[C@@H]1CN(C)Cc1ccccc1 | 6 | -4 | -1 | 18* | -3 | x
O=C(C[C@@H]1C=C[C@@H](NC(=O)C2CCC2)[C@H](CO)O1)NC1CCC1 | 96* | -3 | 4 | 5 | 0 | 5
O=C(O)CCNC(=O)c1ccc(NC(=O)C(c2ccccc2)c2ccccc2)cc1 | 0 | -11 | 1 | 57* | -1 | 7
CCOc1ccc(NC(=S)NCc2cccnc2)cc1 | -2 | -3 | 0 | -7 | -20* | -3
Cc1ccc(S(=O)(=O)N[C@@H]2C=C[C@H](CC(=O)NCCN3CCCCC3)O[C@H]2CO)cc1 | 4 | 3 | -3 | 0 | 2 | -1
C[C@H]1CCCCO[C@@H](CN(C)C(=O)Cc2ccccc2)[C@@H](C)CN([C@@H](C)CO)C(=O)c2cc(NS(=O)(=O)c3cn(C)cn3)ccc2O1 | 1 | 1 | 16 | 3 | 1 | 27
C[C@@H]1CCCCO[C@@H](CN(C)C(=O)CCCN(C)C)[C@@H](C)CN([C@H](C)CO)C(=O)c2cc(NS(=O)(=O)c3ccccc3)ccc2O1 | 4 | 6 | 1 | 19* | 2 | x
Cc1noc(C)c1NC(=O)N(C)C[C@H]1OCCCC[C@@H](C)Oc2ccc(NS(=O)(=O)c3ccc(Cl)cc3)cc2C(=O)N([C@@H](C)CO)C[C@@H]1C | 1 | -5 | -8 | 3 | 2 | x
CCCNC(=O)C[C@@H]1CC[C@@H]2[C@H](COC[C@H](O)CN2C(=O)Nc2ccc3c(c2)OCO3)O1 | -2 | -7 | 15 | 3 | 1 | 15
Cc1noc(C)c1S(=O)(=O)Nc1ccc2c(c1)C(=O)N([C@H](C)CO)C[C@H](C)[C@H](CN(C)Cc1ccc3c(c1)OCO3)OCCCC[C@@H](C)O2 | 4 | -10 | 5 | 3 | 1 | x
